Source: PubChem
Compounds with a hit are over-represented: about 3.3% of the library has one in this group of screens.
Rev-RRE block = inhibitors of HIV-1 Rev-RRE RNA interaction. 97,000 tested, 0.79% active. Rev peptide-RRE RNA binding, FRET. P05866. inhibition, % at 8 µM;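 active = inhibition above the screen-wide mean plus 3 SD, cut at about 35% in these data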
Target sequence (P05866 whole entry, looked up): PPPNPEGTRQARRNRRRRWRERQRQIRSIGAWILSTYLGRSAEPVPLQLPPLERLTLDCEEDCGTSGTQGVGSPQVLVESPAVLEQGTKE
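Test system – labelled RRE RNA duplex and labelled Rev peptide · Signal – fluorescein-to-Cy5 FRET, 480 nm excitation · Evaluation – % inhibition of FRET ratio versus controls · Benchmarks – DMSO low control, neomycin B high control · Incubation – 5 min RNA-compound premix plus 15 min binding step, 25 °C · Medium – HEPES pH 7.5 salt buffer with EDTA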
NFkB transloc pot = enhances IL-1B driven NFkB nuclear translocation. HUVEC IL-1B NFkB p65 nuclear translocation imaging. activation, % at 2 µM. 94,000 tested, 0.3% active. AID 819;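 active = activation above 40%, about the mean plus 3 SD, also judged a hit on visual image review; inconclusive = activation above 40% but not a hit on visual review; inactive = activation not above 40% and no visual hit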;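 note: percent activation is computed from the nuclear over cytoplasmic p65 intensity ratio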
Measles CPE = protection of cells from measles virus | 140,000 tested, 1.5% active | Measles virus-infected cells, CPE protection, absorbance | protection (pct of control), % at 4 µM | AID 841; in the data active = protection mostly above about 24%, no sharp cut-off; inactive = mostly below about 26%
NFkB transloc inh = blocks IL-1B driven NFkB nuclear translocation in HUVEC cells. 94,000 tested, 0.43% active. AID 796. HUVEC IL-1B NFkB p65 nuclear translocation imaging. inhibition, % at 2 µM;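 active = inhibition above about 30% together with a positive call from visual inspection of the well image, limit read from the data; inconclusive = inhibition above a set limit but visual check negative; inactive = inhibition not above a set limit, visual check negative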;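 note: nuclear over cytoplasmic p65 intensity ratio measured by imaging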
FAK blocker = blocks human focal adhesion kinase activity; Q05397; biochemical FAK kinase activity assay; inhibition, %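 (tested at 7 µM)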; 97,000 tested, 0.84% active; AID 727
HUVEC tox IL1B = toxic to HUVEC cells under IL-1B stimulation; HUVEC cell count loss, Hoechst imaging, IL-1B stimulated; cell count reduction, % at 2 µM; 94,000 tested, 0.41% active; AID 845;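 active = cell count reduction more than 3 SD above the screen-wide mean, cut at about 70% in these data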
FAK inh conf = confirmation of human focal adhesion kinase (FAK) inhibitors; shares compounds with FAK blocker; FAK kinase biochemical inhibition assay; inhibition, % at 7 µM; 750 tested, 28% active; AID 794
Of the large screens only hits and unclear results are named; the others gave an inactive call (follow-up assays come after a bar, where shown). Cut-off read from the data, not from the text of the source, unless noted: active = inhibition above about 19%; inactive = the rest.

Cc1ccc(Cn2c(=N)c(C(=O)NCc3ccco3)cc3c(=O)n4ccccc4nc32)cc1	FAK blocker 40 | FAK inh conf inactive
CCOc1ccc(NC(=O)c2cccc3c2C(=O)N(CCOC)C3)cc1	none
COc1ccc(CCNC(=O)CN(C2CCCCC2)S(C)(=O)=O)cc1OC	FAK blocker 20 | FAK inh conf inactive
N/C(=N\OC(=O)c1cccc2ccccc12)c1cccc([N+](=O)[O-])c1	FAK blocker 28 | FAK inh conf inactive
O=c1oc2ccccc2c(Nc2ccc3ccccc3c2)c1[N+](=O)[O-]	FAK blocker 24 | FAK inh conf inactive
O=C(N/N=C/c1ccc([N+](=O)[O-])s1)c1cccnc1	none (no result: Rev-RRE block, NFkB transloc pot, NFkB transloc inh, FAK blocker, HUVEC tox IL1B)
CN(C)C(=O)CCN1CCOCC1	none
O=C(COc1ccc(S(=O)(=O)N2CCCC2)cc1)NCCC1=CCCCC1	FAK blocker 23 | FAK inh conf inactive
Cc1ccc(S(=O)(=O)N=S(CCO)CCO)cc1	none (no result: Rev-RRE block, NFkB transloc pot, NFkB transloc inh, FAK blocker, HUVEC tox IL1B)
O=C(OCCN=C1NS(=O)(=O)c2ccccc21)c1cccnc1	FAK blocker 51 | FAK inh conf 28
O=C(O)CC/C(=N\NC(=O)c1ccccc1Br)c1ccccc1	none (no result: Rev-RRE block, NFkB transloc pot, NFkB transloc inh, FAK blocker, HUVEC tox IL1B)
c1ccc(-n2cnc3cc(NCc4cccs4)ccc32)cc1	FAK blocker 23 | FAK inh conf inactive
COc1ccc2c3c(cccc13)N(C)N=C2C	FAK blocker 34 | FAK inh conf inactive
O=C(CSc1nc2ccccc2c(=O)[nH]1)N1CCN(S(=O)(=O)c2ccccc2)CC1	none
CCn1c(SCC(=O)NCc2ccco2)nnc1-c1c[nH]c2ccccc12	none
CCOc1ccc(/C=C\C(C)=N\O)cc1	FAK blocker 20 | FAK inh conf inactive
COCCn1c(SCC(=O)NCc2ccco2)nnc1-c1c[nH]c2ccccc12	FAK blocker 40 | FAK inh conf inactive
N#Cc1cc2ccc(N3CCOCC3)cc2cc1C#N	FAK blocker 23 | FAK inh conf inactive
Cc1nc2c(ccc3nc(NC(=O)c4ccc5c(c4)OCCO5)sc32)s1	FAK blocker 24 | FAK inh conf inactive
Cc1nn(CC(=O)Nc2ccc3c(c2)oc2ccccc23)c(=O)c2ccccc12	FAK blocker 29 | FAK inh conf inactive
O=S(=O)(c1ccc(Oc2ccc(-c3nnco3)cc2)nc1)N1CCC(Cc2ccccc2)CC1	Measles CPE 43, FAK blocker 19 | FAK inh conf inactive
COc1ccc(/C=N/NC(=O)Nc2cccc3nsnc23)c(OC)c1	FAK blocker 26 | FAK inh conf inactive
CCCCNC(=O)NC1CCCC1	none (no result: Rev-RRE block, NFkB transloc pot, NFkB transloc inh, FAK blocker, HUVEC tox IL1B)
O=C(CCC(=O)NCCCc1ccccc1)NCCCc1ccccc1	none (no result: Rev-RRE block, NFkB transloc pot, NFkB transloc inh, FAK blocker, HUVEC tox IL1B)
O=C(CSc1nnc(-c2ccc(Br)cc2)n1CCc1ccccc1)NC1CCS(=O)(=O)C1 (stereo not given)	none (no result: Rev-RRE block, NFkB transloc pot, NFkB transloc inh, FAK blocker, HUVEC tox IL1B)
c1coc(-c2nc(-c3ccco3)c(-c3ccco3)nc2-c2ccco2)c1	FAK blocker 99 | FAK inh conf inactive
CCOc1ccc(N=C2NC(=O)S/C2=C\c2ccc(Cl)cc2)cc1	FAK blocker 33 | FAK inh conf 51
Cc1ccc(-c2nc(NCc3ccco3)c3ccccc3n2)cc1	none (no result: Rev-RRE block, NFkB transloc pot, NFkB transloc inh, FAK blocker, HUVEC tox IL1B)
CC1(C)C2CCC1(CS(=O)(=O)Nc1ccc(S(=O)(=O)N3CCCCC3)cc1)C(=O)C2 (stereo not given)	none (no result: Rev-RRE block, NFkB transloc pot, NFkB transloc inh, FAK blocker, HUVEC tox IL1B)
O=C(NCc1ccco1)c1cccn2c(=O)c3cc4ccccc4cc3nc12	Rev-RRE block 57, FAK blocker 37 | FAK inh conf inactive
COc1cccc(Nc2ncnc3nc[nH]c23)c1	FAK blocker 23 | FAK inh conf inactive
O=C(c1cccs1)[C@@H]1[C@@H]2C(=O)N(Cc3ccc4c(c3)OCO4)C(=O)[C@@H]2C2c3ccccc3C=CN21 (stereo not given in full)	FAK blocker 20 (no result: Measles CPE) | FAK inh conf inactive
COc1ccccc1C(=O)NN=C1CCN(Cc2ccccc2)CC1	none (no result: Rev-RRE block, NFkB transloc pot, NFkB transloc inh, FAK blocker, HUVEC tox IL1B)
NC(=O)CNC(=O)[C@@H]1CC2(CC(c3ccc(Cl)cc3)=NO2)CN1C(=O)c1ccccc1 (stereo not given in full)	none
Cc1c([N+](=O)[O-])c([N+](=O)[O-])nn1CC(=O)N1CCCCC1	none (no result: Rev-RRE block, NFkB transloc pot, NFkB transloc inh, FAK blocker, HUVEC tox IL1B)
O=C(c1ccc2c(c1)OCO2)[C@@H]1[C@@H]2C(=O)N(C3CCCCC3)C(=O)[C@@H]2C2c3ccccc3C=CN21 (stereo not given in full)	none
Fc1cccc(Cl)c1CNCc1ccccc1Cl	none
O=C(O)c1ccc(N=NN2CCCCCC2)cc1	none (no result: Rev-RRE block, NFkB transloc pot, NFkB transloc inh, FAK blocker, HUVEC tox IL1B)
N#CC1=C(N)C(C#N)(C#N)C(c2cccnc2)C2CCCC=C12 (stereo not given)	none
S=C(Cc1cccnc1)N1CCOCC1	none (no result: Rev-RRE block, NFkB transloc pot, NFkB transloc inh, FAK blocker, HUVEC tox IL1B)
CCOC(=O)N1CCC(NC(=O)c2cccc3c2C(=O)N(c2ccc(OC)cc2)C3)CC1	FAK blocker 44 | FAK inh conf inactive
Cc1ccc(Nc2ncnc3nc[nH]c23)cc1Cl	FAK blocker 31 | FAK inh conf inactive
Cc1ccc(S(=O)(=O)N(CCCO)CC(O)CON=C2c3ccccc3-c3ccccc32)cc1 (stereo not given)	none (no result: Rev-RRE block, NFkB transloc pot, NFkB transloc inh, FAK blocker, HUVEC tox IL1B)
CCOc1cc(S(=O)(=O)NCCc2ccccc2C)c(OCC)cc1-n1cnnn1	none
c1cncc(-c2nc(NCc3ccco3)c3ccccc3n2)c1	FAK blocker 19 | FAK inh conf inactive
Cc1sc2nc(C3CC3)nc(SCC(=O)NCc3ccco3)c2c1C	FAK blocker 31 | FAK inh conf inactive
COc1ccc(N2CCN(C(=O)CSc3nnc4c(C)cc5c(C)cc(C)cc5n34)CC2)cc1	none
COCCNC(=O)c1c(N)n(CCCn2ccnc2)c2nc3ccccc3nc12	NFkB transloc inh inconclusive, FAK blocker 24 | FAK inh conf inactive
CNC(=O)Cn1nc(C)c2ccccc2c1=O	none
O=C(Cn1c(=O)n(Cc2ccco2)c(=O)c2c3c(sc21)CCCCC3)Nc1ccccc1	FAK blocker 32 | FAK inh conf inactive
COC(=O)C1=C(C)NC2=C(C(=O)CC(c3cccs3)C2)C1c1ccsc1 (stereo not given)	FAK blocker 22 | FAK inh conf 21
COc1ccc(N2Cc3cccc(C(=O)NC(C)CCc4ccco4)c3C2=O)cc1 (stereo not given)	FAK blocker 33 | FAK inh conf inactive
N#Cc1cc(Br)ccc1N=C1CCCN1c1ccccc1	none (no result: Rev-RRE block, NFkB transloc pot, NFkB transloc inh, FAK blocker, HUVEC tox IL1B)
O=C(Cn1c(=O)n(Cc2ccco2)c(=O)c2c3c(sc21)CCCCC3)c1ccccc1	FAK blocker 30 | FAK inh conf inactive
CCC(Oc1ccccc1)C(=O)NCCOC (stereo not given)	none (no result: Rev-RRE block, NFkB transloc pot, NFkB transloc inh, FAK blocker, HUVEC tox IL1B)
O=C(O)CCC(=O)NNC(=O)c1ccc(Br)cc1	none (no result: Rev-RRE block, NFkB transloc pot, NFkB transloc inh, FAK blocker, HUVEC tox IL1B)
CCOc1ccc2nc(SCC(=O)N3CCCCCC3)c(C#N)cc2c1	FAK blocker 25 | FAK inh conf inactive
CN1CCN(C(=O)CCc2nc3ccccc3n2-c2ccccc2)CC1	none (no result: Rev-RRE block, NFkB transloc pot, NFkB transloc inh, FAK blocker, HUVEC tox IL1B)
Cc1ccc(N2CC(C(=O)NCc3cccs3)CC2=O)cc1C (stereo not given)	none
